According to ChEMBL document CHEMBL3414423, “Jatrophane diterpenes as inhibitors of chikungunya virus replication: structure-activity relationship and discovery of a potent lead” (J Nat Prod, 2014):

How the values were obtained:
[1] = Cytotoxicity against African green monkey Vero cells assessed as inhibition of overall cell metabolism after 6 to 7 days by MTS assay; type: ADME, cell-based; conditions: chlorocebus sabaeus
Summary of the method: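 Uninfected Vero cells (25 000/well) with compound serial dilutions in MEM with 2% FCS, 37 °C, 6−7 days. Readout 5% MTS for 1.5 h, absorbance 498 nm. CC50 is the concentration calculated to inhibit overall cell metabolism by 50%, from dose−response curves. Median ± median absolute deviation, ≥3 independent assays.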

Chikungunya virus = assay: Antiviral activity against Chikungunya virus 899 infected in African green monkey Vero cells assessed as inhibition of virus-induced cell death after 6 to 7 days by MTS assay; type: functional, cell-based; conditions: Chikungunya virus, 899, Vero
[2] = Selectivity index, ratio of CC50 for African green monkey Vero cells to EC50 for Chikungunya virus 899 infected in African green monkey Vero cells; type: toxicity, cell-based; conditions: read-out: Ratio CC50/EC50
Sindbis virus = assay: Antiviral activity against Sindbis virus HRsp infected in African green monkey Vero cells assessed as inhibition of virus-induced cell death after 6 to 7 days by MTS assay; type: functional, organism-based
Semliki Forest virus = assay: Antiviral activity against Semliki forest virus Vietnam infected in African green monkey Vero cells assessed as inhibition of virus-induced cell death after 6 to 7 days by MTS assay; type: functional, organism-based
[3] = Cytotoxicity against human MT4 cells assessed as inhibition of overall cell metabolism after 5 days by MTT assay; type: ADME, cell-based
Summary of the method: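 Mock-infected MT-4 cells in triplicate wells with serial 5-fold compound dilutions run alongside the infected series. Viability read by MTT formazan 5 days later; CC50 from the concentration-response. Median ± median absolute deviation, ≥3 independent assays.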

[4] = tested on: Human immunodeficiency virus 1; assay: Antiviral activity against Human immunodeficiency virus 1 3b infected in human MT4 cells assessed as inhibition of virus replication after 5 days by MTT assay; type: functional, organism-based; conditions: MT4, 120 h
Summary of the method: (§1)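 MT-4 cells ([…] suspension) infected with HIV-1 IIIB or HIV-2 ROD at 100−300 CCID50, with serial 5-fold compound dilutions in triplicate. Viability read by MTT reduction 5 days after infection. SI = CC50 MT-4/IC50. Median ± median absolute deviation, ≥3 independent assays.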

[5] = tested on: Human immunodeficiency virus 2; assay: Antiviral activity against Human immunodeficiency virus type 2 ROD infected in human MT4 cells assessed as inhibition of virus replication after 5 days by MTT assay; type: functional, organism-based; conditions: Human immunodeficiency virus 2, ISOLATE ROD, MT4, 120 h; summary of the method: as §1
[6] = Selectivity index, ratio of CC50 for human MT4 cells to IC50 for Human immunodeficiency virus type 2 ROD infected in human MT4 cells; type: functional; summary of the method: as §1
[7] = Selectivity index, ratio of CC50 for human MT4 cells to IC50 for Human immunodeficiency virus 1 3b infected in human MT4 cells; type: functional; summary of the method: as §1
[8] = Selectivity index, ratio of CC50 for African green monkey Vero cells to EC50 for Sindbis virus HRsp infected in African green monkey Vero cells; type: toxicity, cell-based; conditions: read-out: Ratio CC50/EC50
[9] = Selectivity index, ratio of CC50 for African green monkey Vero cells to EC50 for Semliki forest virus Vietnam infected in African green monkey Vero cells; type: toxicity, cell-based; conditions: read-out: Ratio CC50/EC50
[10] = tested on: Human immunodeficiency virus 1; assay: Antiviral activity against recombinant Human immunodeficiency virus 1 NL4.3 containing Renilla gene infected in CD3/IL2-activated human MT2 cells assessed as inhibition of virus replication pretreated for 2 hrs followed by viral infection for additional 2 hrs measured after 48 hrs by Renilla-luciferase reporter gene assay; type: functional, organism-based; conditions: Human immunodeficiency virus 1, NL4.3, MT2
[11] = Cytotoxicity against human MT2 cells assessed as cell viability incubated for 2 weeks with every 48 to 72 hrs of compound washed out measured on day 2, 6, 10, 14 by CellTiter Glo luminescence assay; type: cell-based

Row | Compound | CC50 [1] | EC50 (Chikungunya virus) | selectivity ratio [2] | EC50 (Sindbis virus) | EC50 (Semliki Forest virus) | CC50 at 120 h [3] | IC50 [4] | IC50 [5] | Ratio CC50/IC50 [6] | Ratio CC50/IC50 [7] | selectivity ratio [8] | selectivity ratio [9] | IC50 [10] | CC50 at 336 h [11]
1 | C=C1[C@H](OC(C)=O)[C@H]2[C@@H](OC(C)=O)[C@](C)(O)C[C@]2(OC(C)=O)C(=O)[C@H](C)/C=C/C(C)(C)C(=O)[C@H](OC(=O)c2ccccc2)[C@H]1OC(C)=O | 125 µM | 4.3 µM | 29 | > 165 µM | > 165 µM | > 30 µM | > 59 µM | 10.9 µM | >2.8 | – | – | – | – | –
2 | C=C1[C@H](OC(C)=O)[C@H]2[C@@H](OC(C)=O)[C@](C)(OC(C)=O)C[C@]2(OC(C)=O)C(=O)[C@H](C)/C=C/C(C)(C)C(=O)[C@H](OC(=O)c2ccccc2)[C@H]1OC(C)=O | > 50 µM | 17.1 µM | > 2.9 | > 140 µM | > 140 µM | > 36 µM | > 70 µM | 34.7 µM | >1 | – | – | – | – | –
3 | O=c1[nH]cnc2c1ncn2[C@H]1CC[C@@H](CO)O1 [DIDANOSINE] | – | – | – | – | – | > 50 µM | 10.8 µM | 9.6 µM | >5.2 | >4.6 | – | – | – | –
4 | Cc1ccnc2c1NC(=O)c1cccnc1N2C1CC1 [NEVIRAPINE] | – | – | – | – | – | > 15 µM | – | > 15 µM | – | – | – | – | – | –
5 | C=C1[C@H](OC(C)=O)[C@H]2[C@@H](OC(=O)c3ccccc3)[C@@H](C)C[C@]2(O)[C@H](O)[C@H](C)/C=C/C(C)(C)C(=O)[C@H](OC(=O)C(C)CC)[C@H]1OC(C)=O (stereo partly specified) | > 190 µM | 111 µM | > 1.7 | 51 µM | 76 µM | > 33 µM | > 76 µM | > 76 µM | – | – | > 3.7 | > 2.5 | – | –
6 | C=C1[C@H](OC(C)=O)[C@H]2[C@@H](OC(C)=O)[C@](C)(O)C[C@]2(OC(C)=O)C(=O)[C@H](C)/C=C/C(C)(C)C(=O)[C@H](OC(C)=O)[C@H]1OC(C)=O | – | > 164 µM | – | – | – | – | – | – | – | – | – | – | – | –
7 | C=C1[C@H](OC(C)=O)[C@H]2[C@@H](OC(C)=O)[C@](C)(O)C[C@]2(OC(C)=O)C(=O)[C@H](C)/C=C/C(C)(C)C(=O)[C@H](OC(=O)/C(C)=C/C)[C@H]1OC(C)=O | 159 µM | 0.76 µM | 208 | 44 µM | > 116 µM | > 32 µM | 0.34 µM | 0.043 µM | >751 | >96 | 3.6 | – | – | –
8 | C=C1[C@H](OC(C)=O)[C@H]2[C@@H](OC(C)=O)[C@](C)(OC(C)=O)C[C@]2(OC(C)=O)C(=O)[C@H](C)/C=C/C(C)(C)C(=O)[C@H](OC(=O)/C(C)=C/C)[C@H]1OC(C)=O | 145 µM | 17.4 µM | 8.3 | > 145 µM | > 145 µM | > 35 µM | 21.5 µM | 2 µM | >18 | >1.6 | – | – | – | –
9 | C=C1[C@H](OC(C)=O)[C@H]2[C@@H](OC(=O)c3ccccc3)[C@@H](C)C[C@]2(O)[C@H](OC(C)=O)[C@H](C)/C=C/C(C)(C)C(=O)[C@H](O)[C@H]1OC(C)=O | 150 µM | 80 µM | 1.9 | > 163 µM | > 163 µM | > 31 µM | > 81 µM | 32.5 µM | <0.9 | – | – | – | – | –
10 | C=C1[C@H](OC(C)=O)[C@H]2[C@@H](OC(=O)c3ccccc3)[C@@H](C)C[C@]2(O)[C@H](O)[C@H](C)/C=C/C(C)(C)C(=O)[C@H](OC(C)=O)[C@H]1OC(C)=O | 151 µM | 19.5 µM | 7.8 | 30.1 µM | 62 µM | > 31 µM | > 38 µM | 5.2 µM | >6 | – | 5 | 2.4 | – | –
11 | C=C1[C@H](OC(C)=O)[C@H]2[C@@H](OC(C)=O)[C@](C)(OC(C)=O)C[C@]2(OC(C)=O)C(=O)[C@H](C)/C=C/C(C)(C)C(=O)[C@H](OC(C)=O)[C@H]1OC(C)=O | > 154 µM | 60 µM | > 2.6 | > 154 µM | > 115 µM | > 33 µM | 37.1 µM | 5.9 µM | >5.5 | – | – | – | 0.002 µM | > 100 µM
12 | CCN(CC)CCCC(C)Nc1ccnc2cc(Cl)ccc12 (stereo unspecified) [CHLOROQUINE] | – | 10 µM | – | – | – | – | – | – | – | – | – | – | – | –
13 | Cc1cn([C@H]2C[C@H](N=[N+]=[N-])[C@@H](CO)O2)c(=O)[nH]c1=O [ZIDOVUDINE] | – | – | – | – | – | > 25 µM | – | 0.006 µM | – | – | – | – | – | –
14 | Nc1ccn([C@@H]2CS[C@H](CO)O2)c(=O)n1 [LAMIVUDINE] | – | – | – | – | – | > 87 µM | – | – | >5.6 | >22 | – | – | – | –
15 | C=C1[C@H](OC(C)=O)[C@H]2[C@@H](OC(=O)c3ccccc3)[C@@H](C)C[C@]2(O)[C@H](O)[C@H](C)/C=C/C(C)(C)C(=O)[C@H](OC(=O)C(C)C)[C@H]1OC(C)=O | 60 µM | 21 µM | 2.8 | 28.8 µM | 20.5 µM | > 16 µM | > 39 µM | > 39 µM | – | – | 2.1 | 2.9 | – | –
16 | C=C1[C@H](OC(C)=O)[C@H]2[C@@H](OC(C)=O)[C@](C)(O)C[C@]2(OC(C)=O)C(=O)[C@H](C)/C=C/C(C)(C)C(=O)[C@H](OC(=O)C(C)C)[C@H]1OC(C)=O | > 196 µM | > 196 µM | – | > 157 µM | > 157 µM | > 32 µM | > 79 µM | > 79 µM | – | – | – | – | – | –
